One block for each compound: values may come before it. The source made the active and inactive calls. The calls are words filed in the database; no cut-off is given here.
What was measured:
[1] = tested on: NIH3T3; experiment: Cytotoxicity against mouse NIH/3T3 cells assessed as reduction in cell viability after 24 hrs by neutral red uptake assay; assay type: cell-based; conditions: NIH3T3, 24 h
Summary of the method: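 NIH3T3 fibroblasts seeded at 5 x 10^4 per well and cultured 24 h at 37 °C, 5% CO2. DMSO-solubilized samples added at 8 to 160 µM for 24 h; medium as negative control. Neutral Red medium applied 3 h, dye desorbed in acetic acid/ethanol, absorbance read at 540 nm. Three experiments, six replicates per concentration; viability normalized to % control.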

[2] = Mutagenicity in Salmonella typhimurium TA100 at 5 to 230 uM measured after 90 mins in absence of rat liver S9 fraction by Ames test; assay type: toxicity; conditions: salmonella enterica subsp. enterica serovar typhimurium, s9, 1.5 h, dose 5-230 µM
[3] = Mutagenicity in Salmonella typhimurium TA98 at 5 to 230 uM measured after 90 mins in absence of rat liver S9 fraction by Ames test; assay type: toxicity; conditions: salmonella enterica subsp. enterica serovar typhimurium, 1.5 h, dose 5-230 µM
[4] = Mutagenicity in Salmonella typhimurium TA100 at 5 to 230 uM measured after 90 mins in presence of rat liver S9 fraction by Ames test; assay type: toxicity, subcellular; conditions: salmonella enterica subsp. enterica serovar typhimurium, s9, 1.5 h, dose 5-230 µM
[5] = target: Histone deacetylase 1 (Homo sapiens, UniProt Q13547); experiment: Inhibition of recombinant human C-terminal FLAG/His-tagged HDAC1 (1 to 482 residues) expressed in Sf9 insect cells using Z-(Ac)Lys-AMC as substrate measured after 90 mins by fluorescence assay
Summary of the method: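 Incubated with inhibitor in DMSO and fluorogenic substrate Z-(Ac)Lys-AMC (126 µM, as added) for 90 min at 37 °C. Stopped with trichostatin A plus trypsin for 30 min at 37 °C; fluorescence read at ex 390/em 460 nm.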

[6] = Mutagenicity in Salmonella typhimurium TA98 at 5 to 230 uM measured after 90 mins in presence of rat liver S9 fraction by Ames test; assay type: toxicity, subcellular; conditions: salmonella enterica subsp. enterica serovar typhimurium, s9, 1.5 h, dose 5-230 µM
[7] = Solubility of compound in pH 3 buffer at 250 uM measured after 24 hrs by HPLC/UV/DAD method; assay type: physicochemical; conditions: pH 3, 24 h
Summary of the method: (§1)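 10 mM DMSO stock diluted to 250 µM (2.5% DMSO) in 50 mM acetic acid, pH 3.0, and shaken 24 h at 25 °C. For solubility, samples filtered, diluted 1:2, quantified by HPLC-UV at 254 nm against a standard. For stability, percent remaining taken as the 24 h peak area over the T0 peak area. Triplicate analyses averaged.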

[8] = Stability of compound in pH 3 buffer assessed as parent compound remaining at 250 uM measured after 24 hrs by HPLC/UV/DAD method; assay type: physicochemical; conditions: read-out: Stabilty; summary of the method: as §1
[9] = target: T1, Protein deacetylase HDAC6 (Homo sapiens, UniProt Q9UBN7); experiment: Inhibition of recombinant human full length N-terminal GST-tagged HDAC6 expressed in baculovirus infected Sf9 cells using Z-(Ac)Lys-AMC as substrate measured after 90 mins by fluorescence assay
T1 sequence (Q9UBN7 whole entry): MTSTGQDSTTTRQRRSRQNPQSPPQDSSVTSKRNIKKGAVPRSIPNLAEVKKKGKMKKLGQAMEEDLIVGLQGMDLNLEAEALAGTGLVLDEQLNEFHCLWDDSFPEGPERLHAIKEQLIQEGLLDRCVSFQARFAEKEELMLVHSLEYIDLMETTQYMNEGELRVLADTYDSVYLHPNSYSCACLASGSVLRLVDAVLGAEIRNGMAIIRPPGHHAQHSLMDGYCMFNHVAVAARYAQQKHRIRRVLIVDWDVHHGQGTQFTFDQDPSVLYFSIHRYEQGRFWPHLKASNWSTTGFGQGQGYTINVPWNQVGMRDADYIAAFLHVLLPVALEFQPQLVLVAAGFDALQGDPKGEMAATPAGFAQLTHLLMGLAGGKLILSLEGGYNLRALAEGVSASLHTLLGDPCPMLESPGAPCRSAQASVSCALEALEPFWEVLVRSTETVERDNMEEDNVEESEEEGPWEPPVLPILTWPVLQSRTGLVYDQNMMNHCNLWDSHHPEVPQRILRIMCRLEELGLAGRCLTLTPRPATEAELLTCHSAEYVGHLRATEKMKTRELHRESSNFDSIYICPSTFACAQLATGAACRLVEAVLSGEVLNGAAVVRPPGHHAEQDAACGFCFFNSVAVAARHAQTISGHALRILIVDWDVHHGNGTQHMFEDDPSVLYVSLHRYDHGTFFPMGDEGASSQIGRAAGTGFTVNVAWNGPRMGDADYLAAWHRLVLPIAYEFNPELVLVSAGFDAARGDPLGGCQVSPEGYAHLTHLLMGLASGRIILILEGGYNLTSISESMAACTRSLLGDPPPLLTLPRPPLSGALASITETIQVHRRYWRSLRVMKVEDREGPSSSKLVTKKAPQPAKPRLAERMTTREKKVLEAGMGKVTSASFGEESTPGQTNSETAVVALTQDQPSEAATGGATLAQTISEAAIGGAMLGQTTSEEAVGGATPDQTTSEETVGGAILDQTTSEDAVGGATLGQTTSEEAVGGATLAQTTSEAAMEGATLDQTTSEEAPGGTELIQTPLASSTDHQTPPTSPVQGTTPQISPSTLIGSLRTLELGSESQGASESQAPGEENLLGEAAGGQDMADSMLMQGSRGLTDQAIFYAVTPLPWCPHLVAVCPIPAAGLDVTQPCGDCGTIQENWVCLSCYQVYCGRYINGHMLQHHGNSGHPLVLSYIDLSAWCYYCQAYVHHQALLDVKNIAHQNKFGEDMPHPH

[10] = tested on: HCT-116; experiment: Cytotoxicity against human HCT-116 cells assessed as reduction in cell viability measured after 48 hrs by MTT assay; assay type: functional, cell-based; conditions: HCT-116, 48 h
Summary of the method: (§2)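 HCT-116 cells grown in DMEM with 10% FBS, 2 mM L-glutamine and antibiotics. 2.5×10^4 cells/well treated in triplicate at 50, 25, 10, 5 and 1 µM for 12, 24 or 48 h. Then MTT 0.5 mg/ml for 3 h, supernatant removed, formazan dissolved in isopropanol, absorbance read at 570 nm. IC50 derived from the concentration series.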

[11] = tested on: U-937; experiment: Cytotoxicity against human U-937 cells assessed as reduction in cell proliferation at 50 uM measured after 48 hrs by MTT assay relative to control; assay type: functional; parameters: scale not given: the % may be the effect or the level left
Summary of the method: (§3)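 U937 cells grown in RPMI-1640 with 10% FBS, 2 mM L-glutamine and penicillin-streptomycin. 2.5×10^4 cells/well treated in triplicate at 50, 25, 10, 5 and 1 µM for 12, 24 or 48 h. MTT 0.5 mg/ml added for 3 h, plate centrifuged 5 min at 1200 rpm, crystals dissolved in isopropanol, A570 read. IC50 derived from the concentration series.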

[12] = tested on: HCT-116; experiment: Cytotoxicity against human HCT-116 cells assessed as reduction in cell viability measured after 24 hrs by MTT assay; assay type: functional, cell-based; conditions: HCT-116, 24 h; summary of the method: as §2
[13] = Inhibition of HDAC1/2/3/8 in human U-937 cells assessed as increase in H3K9/14 acetylation at 10 uM measured after 12 to 24 hrs by Western blot analysis; assay type: cell-based; conditions: u-937, 10 µM, time 12-24 hrs
Summary of the method: (§4)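 HCT-116 or U937 cells treated at 10 µM for 12 and 24 h. […] Western blot used 40 µg total protein or 5 µg acid-extracted histone. Blots probed for cleaved PARP, acetylated tubulin, H3K9/14ac and Hsp90(AcLys294), normalized to GAPDH or H4. Compared with control cells by one-way ANOVA and Dunnett's test.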

[14] = tested on: U-937; experiment: Cytotoxicity against human U-937 cells assessed as reduction in cell viability measured after 48 hrs by MTT assay; assay type: functional, cell-based; conditions: U-937, 48 h; summary of the method: as §3
[15] = tested on: HCT-116; experiment: Cytotoxicity against human HCT-116 cells assessed as cell viability at 50 uM measured after 48 hrs by MTT assay relative to control; assay type: functional; conditions: read-out: Activity; summary of the method: as §2
[16] = Inhibition of HDAC1/2/3/8 in human HCT-116 cells assessed as increase in H3K9/14 acetylation at 10 uM measured after 12 to 24 hrs by Western blot analysis relative to control; assay type: cell-based; conditions: hct-116, 10 µM, time 12-24 hrs; summary of the method: as §4
[17] = target: T2, Protein deacetylase HDAC6 (Homo sapiens) (UniProt Q9UBN7); experiment: Inhibition of HDAC6 in human U-937 cells assessed as increase in Hsp90(AcLys294) acetylation at 10 uM measured after 12 to 24 hrs by Western blot analysis; assay type: cell-based; conditions: time 12-24 hrs; summary of the method: as §4
T2 sequence (whole entry): T1 sequence (Q9UBN7 whole entry)

[18] = target: T2, Protein deacetylase HDAC6 (Homo sapiens); experiment: Inhibition of HDAC6 in human HCT-116 cells assessed as increase in Hsp90(AcLys294) acetylation at 10 uM measured after 12 to 24 hrs by Western blot analysis; assay type: cell-based; conditions: time 12-24 hrs; summary of the method: as §4
[19] = target: T2, Protein deacetylase HDAC6 (Homo sapiens); experiment: Inhibition of HDAC6 in human HCT-116 cells assessed as increase in alpha-tubulin acetylation at 10 uM measured after 12 to 24 hrs by Western blot analysis relative to control; assay type: cell-based; conditions: time 12-24 hrs; summary of the method: as §4
[20] = target: T2, Protein deacetylase HDAC6 (Homo sapiens); experiment: Inhibition of HDAC6 in human U-937 cells assessed as increase in alpha-tubulin acetylation at 10 uM measured after 12 to 24 hrs by Western blot analysis relative to control; assay type: cell-based; conditions: time 12-24 hrs; summary of the method: as §4
[21] = target: T3, Histone deacetylase 8 (Homo sapiens, UniProt Q9BY41); experiment: Inhibition of recombinant human HDAC8 using Fluor-de-Lys as substrate measured after 1 hr by fluorescence assay
T3 sequence (Q9BY41 whole entry): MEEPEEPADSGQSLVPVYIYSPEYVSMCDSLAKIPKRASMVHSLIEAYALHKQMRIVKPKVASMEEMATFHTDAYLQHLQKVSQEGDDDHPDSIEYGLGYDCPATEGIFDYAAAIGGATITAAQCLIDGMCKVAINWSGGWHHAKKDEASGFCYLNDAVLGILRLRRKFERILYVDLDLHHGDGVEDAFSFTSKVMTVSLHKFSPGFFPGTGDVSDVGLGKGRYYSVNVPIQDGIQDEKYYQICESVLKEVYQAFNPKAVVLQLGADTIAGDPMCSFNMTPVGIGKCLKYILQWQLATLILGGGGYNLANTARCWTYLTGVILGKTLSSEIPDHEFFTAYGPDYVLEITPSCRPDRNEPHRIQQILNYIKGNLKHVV

Histone deacetylase 1, sequence (Q13547 whole entry, the tested form may be a part): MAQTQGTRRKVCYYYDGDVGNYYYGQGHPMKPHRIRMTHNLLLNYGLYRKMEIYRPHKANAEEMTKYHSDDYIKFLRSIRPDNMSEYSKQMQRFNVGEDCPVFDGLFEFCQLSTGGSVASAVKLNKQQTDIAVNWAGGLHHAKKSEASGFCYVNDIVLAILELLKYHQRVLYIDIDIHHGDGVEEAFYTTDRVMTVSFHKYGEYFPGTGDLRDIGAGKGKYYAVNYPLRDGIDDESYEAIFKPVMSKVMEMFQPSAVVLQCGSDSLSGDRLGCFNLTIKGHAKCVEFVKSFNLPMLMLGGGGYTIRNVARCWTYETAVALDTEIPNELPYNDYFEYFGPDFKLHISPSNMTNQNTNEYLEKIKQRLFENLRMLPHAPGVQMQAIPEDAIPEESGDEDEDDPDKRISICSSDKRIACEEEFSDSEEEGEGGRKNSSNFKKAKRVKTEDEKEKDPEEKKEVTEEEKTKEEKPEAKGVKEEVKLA

SMILES: Cn1c(=O)c(OCc2ccc(C(=O)NO)cc2)c(-c2cccnc2)c2ccccc21
- IC50 [5]: 5010 nM
- IC50 [9]: 46 nM

SMILES: O=C(NO)c1ccc(COc2c(-c3ccccc3)c3ccccc3n(Cc3ccncc3)c2=O)cc1
- IC50 [5]: 1200 nM
- solubility [7]: Soluble
- remaining at 24 h, 250 µM [8]: > 95%
- IC50 [9]: 84.1 nM

SMILES: Cn1c(=O)c(OCc2ccc(C(=O)NO)cc2)c(C2CCCCC2)c2ccccc21
- IC50 [1]: 18000 nM
- IC50 [21]: 1640 nM
- Kapp ([21]; human, 1 h): 1.93 µM
- Activity [2]: Non-Toxic
- Activity [3]: Non-Toxic
- Activity [4]: Non-Toxic
- IC50 [5]: 3000 nM
- Activity [6]: Non-Toxic
- IC50 [9]: 33 nM

SMILES: O=C(NO)c1ccc(Cn2c(=O)c(O)c(-c3ccccc3)c3ccccc32)cc1
- IC50 [5]: 11000 nM
- IC50 [9]: 308 nM

SMILES: O=C(NO)c1ccc(COc2c(-c3cccnc3)c3ccccc3n(Cc3ccncc3)c2=O)cc1
- IC50 [5]: 1700 nM
- IC50 [9]: 45.3 nM

The next lines start with results.

- IC50 [5]: 4500 nM
- solubility [7]: Soluble
- remaining at 24 h, 250 µM [8]: > 95%
- IC50 [9]: 61.6 nM
SMILES: COc1c(-c2ccccc2)c2ccccc2n(Cc2ccc(C(=O)NO)cc2)c1=O
- IC50 [1]: 90000 nM
- Activity [2]: Non-Toxic
- Activity [3]: Non-Toxic
- Activity [4]: Non-Toxic
- Activity [6]: Non-Toxic

- inhibition (INH) [13]: Active
- IC50 [5]: 6600 nM
- fold change (FC) [16]: 2
- inhibition [17]: Active
- inhibition [18]: Active
- fold change (FC) [19]: > 9
- IC50 [9]: 147 nM
- fold change (FC) [20]: > 9
SMILES: O=C(NO)c1ccc(COc2c(-c3ccccc3)c3ccccc3[nH]c2=O)cc1
- IC50 [10]: 15000 nM
- Activity [11]: 60%
- IC50 [12]: 33400 nM
- IC50 [14]: 27900 nM
- viability at 50 µM [15]: 10%

Reference: ChEMBL document CHEMBL4732101, “Novel quinolone-based potent and selective HDAC6 inhibitors: Synthesis, molecular modeling studies and biological investigation” (Eur J Med Chem, 2021)
